Experimental data reported in ChEMBL document CHEMBL4145683, “Total Synthesis and Structure-Activity Relationships Study of Odilorhabdins, a New Class of Peptides Showing Potent Antibacterial Activity” (J Med Chem, 2018).
pIC50: −log10 of the molar value. In brackets after ≈: the same amount, converted by molar mass. Non-standard residues stand in square brackets, D forms with d. Residues, ends and D or L forms follow the SMILES beside them. *: point of attachment. Dab(3S-OH) = NC[C@H](O)[C@H](N)C(=O)O; ΔZArg = N=C(N)NCC/C=C(\N)C(=O)O; dOrn = NCCC[C@@H](N)C(=O)O; NH(CH2)4NH2 = NCCCCN*

Legend:
Escherichia coli [1] = test: microbe, parasite or virus in culture; details: ATCC 25922
Escherichia coli [2] = test: Inhibition of bacterial protein synthesis in cell-free Escherichia coli incubated for 1 hr and measured for every 20 mins by bacterial cell-free transcription-translation assay; type: functional; details: Escherichia coli
In short: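 E. coli cell-free coupled transcription-translation used a GFP gene in pEXP5-CT as template, started with 1 μg plasmid in 50 μL reactions. Feed buffer was added at 30 min, with incubation at 30 °C. Fluorescence (ex 475/em 520 nm) was read every 20 min. IC50 was taken at 1 h after feed addition from a four-parameter log(inhibitor)–response fit. Duplicates.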

Klebsiella pneumoniae = test: Antimicrobial activity against Klebsiella pneumoniae ATCC 43816 by broth microdilution method; type: functional; details: Klebsiella pneumoniae, ATCC 43816; read-out: MIC
In short: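 Broth microdilution MIC per CLSI M07-A10, with inoculum prepared by direct colony suspension. Reference strains were from ATCC and NCTC.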

Row | SMILES | MIC (Escherichia coli [1]) | pIC50 (Escherichia coli [2]) | MIC (Klebsiella pneumoniae)
1 | N=C(N)NCC/C=C(\NC(=O)[C@H](CCCCN)NC(=O)[C@H](Cc1cnc[nH]1)NC(=O)[C@@H]1CCCN1C(=O)[C@@H](CCCN)NC(=O)CNC(=O)[C@@H](N)[C@@H](O)CN)C(=O)N[C@@H](CCCCN)C(=O)NCCCCN | > 64 µg/mL | < 4.40 | > 64 µg/mL
2 | C[C@H](NC(=O)[C@H](Cc1cnc[nH]1)NC(=O)[C@@H]1CCCN1C(=O)[C@@H](CCCN)NC(=O)CNC(=O)[C@@H](NC(=O)[C@@H](NC(=O)[C@@H](N)CCCCN)[C@@H](O)CN)[C@@H](O)CN)C(=O)N/C(=C\CCNC(=N)N)C(=O)N[C@@H](CCCCN)C(=O)NCCCCN | 16 µg/mL (≈ 13.3 µM) | 5.73 | 4 µg/mL (≈ 3.31 µM)
3 | NCCCC[C@H](NC(=O)[C@H](Cc1cnc[nH]1)NC(=O)[C@@H]1CCCN1C(=O)[C@@H](CCCN)NC(=O)CNC(=O)[C@@H](NC(=O)[C@@H](NC(=O)[C@@H](N)CCCCN)[C@@H](O)CN)[C@@H](O)CN)C(=O)O | > 64 µg/mL | 5.00 | > 64 µg/mL
4 | C[C@H](NC(=O)[C@@H](N)CCCCN)C(=O)N[C@H](C(=O)NCC(=O)N[C@H](CCCN)C(=O)N1CCC[C@H]1C(=O)N[C@@H](Cc1cnc[nH]1)C(=O)N[C@@H](CCCCN)C(=O)N/C(=C\CCNC(=N)N)C(=O)N[C@@H](CCCCN)C(=O)NCCCCN)[C@@H](O)CN | > 64 µg/mL | 5.35 | > 64 µg/mL
5 | C[C@@H](NC(=O)CNC(=O)[C@@H](NC(=O)[C@@H](NC(=O)[C@@H](N)CCCCN)[C@@H](O)CN)[C@@H](O)CN)C(=O)N1CCC[C@H]1C(=O)N[C@@H](Cc1cnc[nH]1)C(=O)N[C@@H](CCCCN)C(=O)N/C(=C\CCNC(=N)N)C(=O)N[C@@H](CCCCN)C(=O)NCCCCN | > 64 µg/mL | < 4.40 | > 64 µg/mL
6 | N=C(N)NCC/C=C(\NC(=O)[C@H](CCCCN)NC(=O)[C@H](Cc1cnc[nH]1)NC(=O)[C@@H]1CCCN1C(=O)[C@@H](CCCN)NC(=O)CNC(=O)[C@@H](NC(=O)[C@H](CO)NC(=O)[C@@H](N)CCCCN)[C@@H](O)CN)C(=O)N[C@@H](CCCCN)C(=O)NCCCCN | > 64 µg/mL | < 4.40 | > 64 µg/mL
7 | NCCCC[C@H](N)C(=O)N[C@H](C(=O)N[C@H](C(=O)NCC(=O)N[C@H](CCCN)C(=O)N1CCC[C@H]1C(=O)N[C@@H](Cc1cnc[nH]1)C(=O)O)[C@@H](O)CN)[C@@H](O)CN | > 64 µg/mL | 5.02 | > 64 µg/mL
8 | N=C(N)NCC/C=C(\NC(=O)[C@H](CCCCN)NC(=O)[C@H](Cc1cnc[nH]1)NC(=O)[C@@H]1CCCN1C(=O)[C@@H](CCCN)NC(=O)CNC(=O)[C@@H](NC(=O)[C@@H](N)[C@@H](O)CN)[C@@H](O)CN)C(=O)N[C@@H](CCCCN)C(=O)NCCCCN | > 64 µg/mL | < 4.40 | > 64 µg/mL
9 | C[C@H](O)[C@H](NC(=O)[C@@H](N)CCCCN)C(=O)N[C@H](C(=O)NCC(=O)N[C@H](CCCN)C(=O)N1CCC[C@H]1C(=O)N[C@@H](Cc1cnc[nH]1)C(=O)N[C@@H](CCCCN)C(=O)N/C(=C\CCNC(=N)N)C(=O)N[C@@H](CCCCN)C(=O)NCCCCN)[C@@H](O)CN | > 64 µg/mL | < 4.40 | > 64 µg/mL
10 | C/C=C(\NC(=O)[C@H](CCCCN)NC(=O)[C@H](Cc1cnc[nH]1)NC(=O)[C@@H]1CCCN1C(=O)[C@@H](CCCN)NC(=O)CNC(=O)[C@@H](NC(=O)[C@@H](NC(=O)[C@@H](N)CCCCN)[C@@H](O)CN)[C@@H](O)CN)C(=O)N[C@@H](CCCCN)C(=O)NCCCCN | 16 µg/mL (≈ 13.4 µM) | 6.08 | 8 µg/mL (≈ 6.7 µM)
11 | C[C@H](N)C(=O)N[C@H](C(=O)N[C@H](C(=O)NCC(=O)N[C@H](CCCN)C(=O)N1CCC[C@H]1C(=O)N[C@@H](Cc1cnc[nH]1)C(=O)N[C@@H](CCCCN)C(=O)N/C(=C\CCNC(=N)N)C(=O)N[C@@H](CCCCN)C(=O)NCCCCN)[C@@H](O)CN)[C@@H](O)CN (H-A[Dab(3S-OH)][Dab(3S-OH)]G[dOrn]PHK[ΔZArg]K-{NH(CH2)4NH2}) | 16 µg/mL (≈ 13.3 µM) | 6.14 | 8 µg/mL (≈ 6.63 µM)
12 | N=C(N)NCC/C=C(\NC(=O)[C@H](CCCCN)NC(=O)[C@H](Cc1cnc[nH]1)NC(=O)[C@@H]1CCCN1C(=O)[C@@H](CCCN)NC(=O)CNC(=O)CNC(=O)[C@@H](NC(=O)[C@@H](N)CCCCN)[C@@H](O)CN)C(=O)N[C@@H](CCCCN)C(=O)NCCCCN (H-K[Dab(3S-OH)]GG[dOrn]PHK[ΔZArg]K-{NH(CH2)4NH2}) | 8 µg/mL (≈ 6.64 µM) | 5.97 | 8 µg/mL (≈ 6.64 µM)
13 | N=C(N)NCC/C=C(\NC(=O)[C@H](CCCCN)NC(=O)[C@H](Cc1cnc[nH]1)NC(=O)[C@@H]1CCCN1C(=O)[C@@H](CCCN)NC(=O)CNC(=O)[C@H](CO)NC(=O)[C@@H](NC(=O)[C@@H](N)CCCCN)[C@@H](O)CN)C(=O)N[C@@H](CCCCN)C(=O)NCCCCN (H-K[Dab(3S-OH)]SG[dOrn]PHK[ΔZArg]K-{NH(CH2)4NH2}) | 4 µg/mL (≈ 3.24 µM) | 6.18 | 4 µg/mL (≈ 3.24 µM)
